Broadly, the IC50 is the concentration needed to halve the response being measured.

Experimental findings from ChEMBL document CHEMBL4673306, “Exploration of nitrogen heterocycle scaffolds for the development of potent human neutrophil elastase inhibitors” (Bioorg Med Chem, 2021) are described below.

One data set has as its target T1, Neutrophil elastase (Homo sapiens, UniProt P08246).
T1 sequence (P08246 whole entry): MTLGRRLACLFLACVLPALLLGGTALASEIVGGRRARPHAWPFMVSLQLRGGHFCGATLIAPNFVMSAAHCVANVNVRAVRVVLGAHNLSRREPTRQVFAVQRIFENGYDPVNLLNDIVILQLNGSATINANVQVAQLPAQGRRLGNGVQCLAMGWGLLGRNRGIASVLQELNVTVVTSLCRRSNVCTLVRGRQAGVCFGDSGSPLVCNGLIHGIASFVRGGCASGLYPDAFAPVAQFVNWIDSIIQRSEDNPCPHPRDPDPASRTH
Description: Inhibition of human neutrophil elastase using N-methylsuccinyl-Ala-Ala-Pro-Val-7-amino-4-methylcoumarin as substrate measured for every 30 sec for 10 mins by fluorescence based assay.

Data set [1] in a line: Stability of compound in PBS at pH 7.4 assessed as half life by spectrophotometry. It is filed as physicochemical. As to conditions: buffer; call rule not given here. The essentials: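 Spontaneous hydrolysis measured at 20 °C in 0.05 M phosphate buffer, pH 7.4, with compound at 20 μM. Absorbance was read at each compound's characteristic maximum over time until it stopped falling (A∞). k' was taken from the slope of log(At − A∞) versus time, and t1/2 = 0.693/k'.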

`COc1cccc(CNC(=O)c2cnn3c(C)c(C(C)=O)cnc23)c1`: the IC50 entry against Neutrophil elastase is listed as “Not Active”.
As for `Cc1cccc(C(=O)n2nc(C#N)c3cccnc32)c1`, on Neutrophil elastase (read-out: IC50), the IC50 turned out to be 0.33 µM.
The same measure, in the same setting: as for `Cc1ccc(C(=O)n2nc(C#N)c3cccnc32)cc1`, the figure is 1.5 µM.
In the case of `N#Cc1nn(Cc2ccccc2)c2ncccc12`, the half-maximal inhibitory concentration (IC50) result against Neutrophil elastase is reported as “Not Active”.
`Cc1cccc(C(=O)n2nc(C#N)c3cnccc32)c1`: the IC50 on Neutrophil elastase (read-out: IC50) worked out at 0.01 µM. Further, in data set [1], the t1/2 was determined as 0.203 h.
Regarding `COc1cccc(NC(=O)c2cnc3cc(C)nn3c2C)c1`, the concentration for half-maximal inhibition (IC50) result against Neutrophil elastase was “Not Active”.
Take `COc1cccc(CNC(=O)c2cnc3cc(C(C)(C)C)nn3c2C)c1`: the IC50 entry against Neutrophil elastase is “Not Active”.
As for `CCOC(=O)c1nn(C(=O)c2cccc(C)c2)c2ncccc12`, at Neutrophil elastase (read-out: IC50), the 50% inhibitory concentration (IC50) came to 2 µM.
The same measure, in the same setting: to `N#Cc1nn(C(=O)C2CCCC2)c2ncccc12` belongs 0.14 µM.
Take `O=C(C1CC1)n1nc(C(F)(F)F)c2cnccc21`: the IC50 at Neutrophil elastase (read-out: IC50) amounted to 0.087 µM. In data set [1], the t1/2 was 6.435 h.
For `CCOC(=O)c1nn(C(=O)C2CC2)c2ccncc12`, in that order: 0.069 µM and 7.28 h.
With `Cc1cccc(C(=O)n2nc(C(=O)OC(C)C)c3cccnc32)c1`, at Neutrophil elastase (read-out: IC50), the concentration for half-maximal inhibition (IC50) was found to be 0.98 µM.
On the same count and under the same terms, as for `Cc1cccc(C(=O)n2nc(C(F)(F)F)c3cccnc32)c1`, the figure is 0.42 µM.
In the case of `COc1cccc(CNC(=O)c2cnc3cc(C)nn3c2C)c1`, the half-inhibitory concentration (IC50) result against Neutrophil elastase is given as “Not Active”.
For `N#Cc1nn(C(=O)C2CC2)c2ccncc12`, the IC50 on Neutrophil elastase (read-out: IC50) was found to be 0.079 µM. Also, the t1/2 in data set [1] came out at 1.32 h.
For `O=C(C1CC1)n1nc(C(F)(F)F)c2cccnc21` the same measures were 0.05 µM and 14.7 h.
Take `COc1cccc(NC(=O)c2cnn3c(C)c(C(C)=O)cnc23)c1`: the IC50 result at Neutrophil elastase is on record as “Not Active”.
`Nc1nn(C(=O)C2CC2)c2ncccc12`: on Neutrophil elastase (read-out: IC50), the IC50 amounted to 9.9 µM.
Consider `O=C(C1CC1)n1nc([N+](=O)[O-])c2cccnc21`, for which, on Neutrophil elastase (read-out: IC50), the IC50 was determined as 0.021 µM. Besides, in data set [1], the t1/2 amounted to 1.56 h.
For `O=C(C1CC1)n1ccc2nccnc21`, the concentration for half-maximal inhibition (IC50) at Neutrophil elastase (read-out: IC50) worked out at 7.9 µM.
`Cc1cccc(C(=O)n2cc(C#N)c3ncccc32)c1`: the t1/2 in data set [1] was found to be 1.28 h.
Still for that read-out and setting: as for `N#Cc1cn(C(=O)C2CC2)c2nccnc12`, the figure is 1.677 h.
With `N#Cc1cn(C(=O)C2CC2)c2cccnc12`, the IC50 on Neutrophil elastase (read-out: IC50) stood at 0.023 µM. Further, the t1/2 in data set [1] came to 4.472 h.
Regarding `N#Cc1nn(C(=O)C2CCCCC2)c2ncccc12`, the half-maximal inhibitory concentration (IC50) at Neutrophil elastase (read-out: IC50) was determined as 1.1 µM.
`Cc1cccc(C(=O)n2cc(C#N)c3cnccc32)c1`: in data set [1], the t1/2 is 2.722 h.
Take `N#Cc1nn(C(=O)C2CC2)c2ncccc12`: the IC50 on Neutrophil elastase (read-out: IC50) was determined as 0.034 µM.
With `COc1cccc(NC(=O)c2cnc3c(Cl)c(C(C)(C)C)nn3c2C)c1`, the IC50 entry against Neutrophil elastase was “Not Active”.
As for `COc1cccc(NC(=O)c2cnc3cc(C(C)(C)C)nn3c2C)c1`, on Neutrophil elastase, the half-maximal inhibitory concentration (IC50) entry was “Not Active”.
For the molecule `N#Cc1nn(C(=O)c2ccccc2)c2ncccc12`, the IC50 on Neutrophil elastase (read-out: IC50) worked out at 0.16 µM.
Regarding `COc1cccc(CNC(=O)c2cnc3c(Cl)c(C(C)(C)C)nn3c2C)c1`, at Neutrophil elastase, the IC50 entry is “Not Active”.
With `Cc1cccc(C(=O)n2nc(C)c3cnccc32)c1`, the IC50 at Neutrophil elastase (read-out: IC50) was found to be 0.76 µM.
On the same count and under the same terms, to `N#Cc1cn(C(=O)C2CC2)c2cnccc12` belongs 0.183 µM.
For `CCOC(=O)c1nn(C(=O)c2cccc(C)c2)c2ccncc12`, the IC50 on Neutrophil elastase (read-out: IC50) worked out at 0.016 µM. In addition, the t1/2 in data set [1] was found to be 2.45 h.
With `Cc1cccc(C(=O)n2nc(C(F)(F)F)c3cnccc32)c1`, at Neutrophil elastase (read-out: IC50), the half-maximal inhibitory concentration (IC50) stood at 0.033 µM. Further, the t1/2 in data set [1] is 1.777 h.
